Tests used:
[1] = Half maximal concentration for producing a phasic block in skeletal muscle fibers (cumulative sodium current reduction at 10 Hz stimulations frequency); type: functional, tissue-based, Muscle tissue
How it was run: (§1)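 Four-pool grease-gap voltage clamp on single skeletal muscle fibers; the central pool held external solution (mM: NaCl 77, choline Cl 38, CaCl2 1.8, KCl 2.5, Na2HPO4 2.15, NaH2PO4 0.85) with drug added. Recordings at 10 °C after 10 min equilibration, holding potential -100 mV, 10-ms test pulses to -20 mV. IC50 for I_Namax block came from a logistic fit of concentration-response data, 3-7 fibers per point, mean ± SEM.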

[2] = Half maximal concentration for producing a tonic block in skeletal muscle fibers (block of sodium channel at resting conditions evaluated during infrequent depolarizing pulses); type: functional, tissue-based, Muscle tissue; how it was run: as §1
[3] = In vitro potential anti-myotonic activity as potency in phasic block in relation to tocainide (tocainide = 1); type: functional
How it was run: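 Phasic block was measured at 10 Hz by voltage clamp of skeletal muscle fiber Na+ current at 10 °C, holding potential -100 mV, pulses to -20 mV. The IC50 came from a logistic concentration-response fit, and potency was expressed relative to tocainide (tocainide = 1).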

[4] = Ratio of IC50 tonic block to IC50 phasic block; type: functional

Row | Structure (SMILES) | IC50 [1] [µM] | IC50 [2] [µM] | Activity [3] | Ratio [4]
1 | Cc1cccc(C)c1NC(=O)[C@@H]1CCCN1C | 28 | 106 | 8 | 3.4
2 | Cc1cccc(C)c1NC(=O)[C@H]1CCCN1 | 13 | 110 | 21 | 8.5
3 | Cc1cccc(C)c1NC(=O)[C@@H](C)N [(R)-TOCAINIDE] | 270 | 580 | 1 | 2.1
4 | Cc1cccc(C)c1NC(=O)[C@H](C)N [S-TOCAINIDE] | 220 | 520 | 1 | 2.4
5 | Cc1cccc(C)c1NC(=O)[C@H]1CCCN1C | 100 | 300 | 2.7 | 3

Second part, led by results:

Row | IC50 [1] [µM] | IC50 [2] [µM] | Structure (SMILES) | Activity [3] | Ratio [4]
6 | 44 | 230 | Cc1cccc(C)c1NC(=O)[C@@H]1CCCN1 | 5 | 5.2
7 | 198 | 286 | Cc1cccc(C)c1N(C)C(=O)[C@@H]1CCCN1C | 1.1 | 1.4
8 | 67 | 104 | Cc1cccc(C)c1N(C)C(=O)[C@@H]1CCCN1 | 3 | 1.5
9 | 440 | > 500 | Cc1cccc(C)c1N(C)C(=O)[C@H]1CCCN1C | 0.6 | > 1.1
10 | 217 | 340 | Cc1cccc(C)c1N(C)C(=O)[C@H]1CCCN1 | 1 | 1.6

Source: ChEMBL document CHEMBL1133685, “Synthesis of new 2,6-prolylxylidide analogues of tocainide as stereoselective blockers of voltage-gated Na(+) channels with increased potency and improved use-dependent activity” (J Med Chem, 2000)
